# Screening data deposited in PubChem by several laboratories.
# RORA act = activates the human nuclear receptor RORA | CHO-K1 Gal4-RORA LBD luciferase reporter, luminescence; percent increase over mock-subtracted basal signal | activation, % at 10 µM | actives 1.5% (n = 65,000);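 active = activation above the mean of all tested compounds plus 3 SD, cut at about 49% in these data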
# M1 ag = M1 muscarinic receptor agonism | CHO-M1 cells, Fluo-4 calcium fluorescence, agonist mode; stronger effect = higher value | B-score at 10 µM | actives 3% (n = 64,000) | AID 626;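 active = fluorescence rise, raw or as B-score row- and column-corrected plate score, outside the 99.7% band of its plate's samples, either direction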
# M1 antag = antagonists of rat M1 muscarinic receptor; P08482; CHO-M1 cells, Fluo-4 calcium, ACh EC80 antagonist mode; stronger effect = lower value; B-score at 10 µM; actives 3.4% (n = 64,000); AID 628;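 active = calcium fluorescence response, raw or row-and-column corrected B-score, differing from the plate sample mean either way at a set confidence level, mostly lower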
# Target sequence (P08482 whole entry, looked up): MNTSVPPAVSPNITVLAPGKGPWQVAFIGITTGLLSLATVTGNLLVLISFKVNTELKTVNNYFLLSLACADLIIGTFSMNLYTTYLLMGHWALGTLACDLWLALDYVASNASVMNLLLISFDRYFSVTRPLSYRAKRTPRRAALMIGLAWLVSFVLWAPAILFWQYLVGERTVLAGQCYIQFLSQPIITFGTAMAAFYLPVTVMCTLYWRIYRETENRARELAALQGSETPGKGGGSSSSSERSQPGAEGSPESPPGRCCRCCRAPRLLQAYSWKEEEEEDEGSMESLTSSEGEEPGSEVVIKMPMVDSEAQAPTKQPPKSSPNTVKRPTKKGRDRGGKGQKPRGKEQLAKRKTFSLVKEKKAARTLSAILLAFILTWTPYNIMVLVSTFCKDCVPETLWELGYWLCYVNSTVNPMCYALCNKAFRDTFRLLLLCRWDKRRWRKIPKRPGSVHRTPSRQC
# mHtt clearance = compounds clearing mutant huntingtin protein; HeLa Exon1htt(103Q)mCFP, aggregate imaging; zero = plate's median compound well; inhibition, % at 1.5 µM; actives 0.42% (n = 47,000); AID 853;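 active = inhibition of aggregate fluorescence above about 70%, also judged a hit by eye on the cell image, limit read from the data, passing the limit was not always enough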;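 also: cells exposed to compound for three days before fixation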
# SF1 activator = SF-1 (human) activation; activation, % at 10 µM; AID 522; actives 1.9% (n = 65,000); CHO-K1 Gal4-SF-1 LBD luciferase reporter; % increase over DMSO SF-1-specific signal; Q13285;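 active = activation above the mean activation of all tested compounds plus 3 SD, cut at about 50% in these data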
#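 Test system: CHO-K1 cells co-transfected with Gal4 DBD–human SF-1 LBD, 5xGal4 luciferase reporter. Quantity: 4,000 cells per well. Compound: 10 µM only. Incubation: compound added 1 h post-seeding, 20 h exposure at 37 °C, 5% CO2. Detection: SteadyLite luciferase luminescence. Replication: one test per compound.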
# D1 mod = D1 dopamine receptor (human) allosteric modulation; P21728; HEK293 D1, CRE-luciferase, dopamine EC30 potentiation; actives deviate in either direction; actives 5.9% (n = 58,000); B-score at 10 µM;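 active = luminescence count or its row- and column-corrected plate score outside the 99.7% band of the plate's sample wells, on either side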
# Numbers stand for hits; – = inactive; · = not tested or not shown. Rows were chosen to be rich in hits. Some 11% of all compounds tested hit in one or more screens of this group.
SMILES,RORA act,M1 ag,M1 antag,mHtt clearance,SF1 activator,D1 mod
Cc1cc(C)c(S(=O)(=O)N(C2=NCCS2)S(=O)(=O)c2c(C)cc(C)cc2C)c(C)c1,·,·,·,–,·,·
CCOC(=O)c1cc2sc(C)cc2n1C(C)C(=O)OCC (configuration not stated),–,–,–,–,–,–
CC(C)(C)NC(=O)CSc1nccn1Cc1ccccc1,–,–,–,·,–,–
O=c1cnn(-c2ccccc2)c(-c2ccccc2)c1,–,–,–,–,–,·
Cc1ccc(-c2nnc(-c3ccccc3)o2)cc1Br,–,–,–,·,–,·
CCOCCCn1c(=N)c(C(=O)Nc2cc(C)on2)cc2c(=O)n3ccccc3nc21,–,5.91,–,–,–,–
CCn1c(=O)n(CCOC)c(=O)c2c3c(sc21)CCCC3,–,–,–,·,–,6.3
CCc1ccc(CCC(=O)Nc2ccc(C)c(C)c2)o1,–,–,–,·,55.5,–
Cn1c(=O)c2c(nc(OCC3COC(C)(C)O3)n2Cc2ccccc2F)n(C)c1=O (configuration not stated),–,–,–,–,–,–
COCCn1c(NCc2ccccc2)nc2c1c(=O)[nH]c(=O)n2C,–,–,–,·,–,–
CCOc1ccc2cc(C#N)c(SCC(=O)N3CCOCC3)nc2c1,56.2,–,–,–,–,–
Cc1cnc(-c2nnc(N(C)C(=O)c3ccncc3)s2)cn1,–,–,–,·,–,–
CCOc1cc(NC(=O)c2ccco2)c(OCC)cc1NC(=O)c1cc(OC)c(OC)c(OC)c1,–,–,–,–,–,-4.97
Cc1ccc(C(=O)C2COC(=O)C2)cc1 (configuration not stated),–,–,–,–,–,–
COc1ccc(C2C(C(=O)N3CCN(c4ccccn4)CC3)CC(=O)N2c2ccc(OC)cc2)cc1 (configuration not stated),–,–,–,–,–,-3.1
CCCc1ccc(-c2ccc(F)c(N)c2)nc1,–,–,–,·,–,-7.41
c1ccc(-c2nc3cnccn3c2Nc2ccc3c(c2)OCCO3)cc1,–,–,–,–,–,–
CCC(C)OC(=O)c1[nH]c2c(c1C)C(=O)CC(c1ccc(N(C)C)cc1)C2 (configuration not stated),–,–,–,·,56.8,–
CCCP(=O)(CC(=O)O)c1ccccc1 (configuration not stated),–,·,·,·,–,–
Cc1ccc(-c2[nH]nc3c2C(c2cccnc2)C(C#N)=C(N)O3)cc1 (configuration not stated),–,–,–,–,–,14
Cc1ccc(C)c(N(CC(N)=O)S(C)(=O)=O)c1,–,–,2.14,–,–,–
O=C(Nc1ccc2sccc2c1)c1ccc(Cl)s1,–,–,–,·,59.7,–
Cc1c2c(nc3c(C(=O)NC4CC4)cnn13)CCCC2,–,–,–,·,–,–
CC(NC(=O)COc1ccccc1)C(c1ccccc1)N1CCN(C)CC1 (configuration not stated),–,–,–,·,–,–
O=C(NCCOc1ccccc1)c1cc2ccccc2o1,–,–,–,–,–,–
SMILES,RORA act,M1 ag,M1 antag,mHtt clearance,SF1 activator,D1 mod
CCOC(=O)Cn1cc(C(=O)c2ccco2)c2ccccc21,–,–,–,–,–,–
O=C(COC(=O)c1cc2ccccc2o1)c1ccccc1,–,–,–,·,–,–
CCOC(=O)C1CCN(c2nc3ccccc3nc2C(C#N)C(=O)NCCc2ccccc2)CC1 (configuration not stated),–,33,–,·,–,–
COc1c(C)cccc1C(=O)Nc1ccc(CN2CCOCC2)cc1,–,–,–,–,62.2,–
CCOc1cc(Br)c(C(=O)O)cc1OC,·,·,·,–,·,·
Cc1c(C(=O)NCC(C)C)sc2nc(-c3ccc(F)cc3)cn12,71,–,–,·,–,–
COc1ccccc1N1CCN(C(=O)CSc2nc(C)c(Cc3ccccc3)c(=O)[nH]2)CC1,–,–,–,79.6,–,–
CCn1c2ccccc2c2cc(NC(=O)CSc3nnc(-c4ccccc4OC)n3N)ccc21,–,–,–,75.7,–,–
Cc1cc(C)n2cc(CSCc3ccco3)nc2n1,–,–,–,·,–,–
CC(=O)Oc1cc2c(C(C)=O)coc2c2ccccc12,–,–,–,–,–,–
CCCc1cc(=O)n2[nH]c(-c3ccc(C)cc3)cc2n1,79,–,–,·,–,·
O=C(CCCNS(=O)(=O)c1cccc2nsnc12)NCCc1ccccc1,–,–,–,·,–,-4.02
CCOC(=O)N1CCN(CCC(=O)c2ccc(Cl)cc2)CC1,–,3.41,-0.806,–,–,–
O=C(CSc1ccc(-c2nc3ccccc3[nH]2)cn1)N1CCN(C(=O)c2ccco2)CC1,–,11.9,–,–,–,–
COc1cc(OC)cc(C(=O)N2CCC(N3CCCCCC3)CC2)c1,–,–,–,·,–,·
CC1CCN(S(=O)(=O)c2ccc3c(c2)c(=O)c(C(=O)N2CCCCC2)cn3C)CC1,–,–,–,–,–,–
CCOC(=O)CSc1nc2cc(C)ccc2cc1C#N,71.3,–,–,–,85.0,–
CN(C)c1cccc(C(=O)NC2CCCCCC2)c1,–,–,–,·,74.6,–
O=S1(=O)C=C(Sc2nc3ccccc3s2)c2ccccc21,–,–,–,·,–,-3.71
Cc1cccc(N2CCN(C(=O)COc3cc(=O)n(C)c4ccccc34)CC2C)c1 (configuration not stated),–,–,–,·,–,–
CC(=O)Nc1cccc(NC(=O)c2sc3ncn(CC(=O)N4CCCCC4)c(=O)c3c2C)c1,–,–,–,·,–,–
Cc1csc2nc(CSc3nc4ccccc4o3)c(Br)n12,–,–,–,·,61.1,–
CC(C)C(OC(=O)c1ccco1)C(=O)NCc1cccs1 (configuration not stated),–,–,–,·,–,–
Cc1ccc(-c2nc3cccnc3s2)cc1NC(=O)c1ccco1,–,–,–,–,59.0,–
Cc1c(C(=O)Nc2ccncc2)sc2nc(-c3ccc(F)cc3)cn12,–,–,–,·,–,-5.2
SMILES,RORA act,M1 ag,M1 antag,mHtt clearance,SF1 activator,D1 mod
Cc1ccc(-c2nnc3sc(-c4ccncc4)nn23)cc1,–,–,–,–,–,–
CC1CCCCN1C(=O)C1CC(c2ccc(F)cc2)=NO1 (configuration not stated),49.3,–,–,–,62.6,–
N#CC1=C(N)Oc2n[nH]c(-c3cccs3)c2C1C1CCCCC1 (configuration not stated),·,·,·,–,·,·
Fc1ccc2nc3[nH]c4ccccc4c3nc2c1,–,–,–,·,89.5,–
Clc1ccc(-c2nn3c(-c4cccc(Cl)c4)nnc3s2)cc1,–,–,–,·,–,·
O=S1(=O)C=C(SCc2ccc(Cl)c(Cl)c2)Nc2ccccc21,·,·,·,–,·,·
CCOC(=O)c1ccc2nc(NC(=O)c3ccco3)sc2c1,–,–,–,–,–,-4.84
O=C(NCc1ccc2c(c1)OCO2)C1CCCN(S(=O)(=O)c2cccnc2)C1 (configuration not stated),–,–,–,–,–,–
COCCCN(C(C)=O)c1nc(-c2ccccc2)cs1,–,–,–,·,79,–
c1ccc2[nH]c(SN3CCOCC3)nc2c1,–,–,–,·,–,–
COC(=O)c1oc2ccccc2c1NC(=O)CN1CCCC1,–,–,–,·,–,13.3
